Reference: ChEMBL document CHEMBL1811824, “Synthesis and evaluation of mansonone F derivatives as topoisomerase inhibitors” (Eur J Med Chem, 2011)
Activity calls are given as the source filed them. The calls are words filed in the database; no cut-off is given here.

Key:
[1] = Antitumor against human CNE2 cells assessed as cell survival after 48 hrs by MTT assay; format: functional, cell-based; conditions: CNE-2, 48 h
How it was run: (§1)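 1 × 10^4 cells per well plated and left overnight, then exposed to compound at 0–100 μM for 48 h. Per well, 20 μl of 5 mg/ml MTT added, then incubated 4 h at 37 °C. Untransformed MTT removed, formazan dissolved in DMSO, absorbance read at 570 nm, and IC50 derived. Modified Mosmann method.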

[2] = Antitumor against human GLC82 cells assessed as cell survival after 48 hrs by MTT assay; format: functional, cell-based; conditions: GLC82, 48 h; how it was run: as §1
[3] = biological target: T1, DNA topoisomerase 1 (Homo sapiens) (UniProt P11387); test: Inhibition of human topoisomerase 1-mediated relaxation of supercoiled pBR322 DNA at 250 uM after 30 mins by agarose gel electrophoresis
T1 sequence (whole entry): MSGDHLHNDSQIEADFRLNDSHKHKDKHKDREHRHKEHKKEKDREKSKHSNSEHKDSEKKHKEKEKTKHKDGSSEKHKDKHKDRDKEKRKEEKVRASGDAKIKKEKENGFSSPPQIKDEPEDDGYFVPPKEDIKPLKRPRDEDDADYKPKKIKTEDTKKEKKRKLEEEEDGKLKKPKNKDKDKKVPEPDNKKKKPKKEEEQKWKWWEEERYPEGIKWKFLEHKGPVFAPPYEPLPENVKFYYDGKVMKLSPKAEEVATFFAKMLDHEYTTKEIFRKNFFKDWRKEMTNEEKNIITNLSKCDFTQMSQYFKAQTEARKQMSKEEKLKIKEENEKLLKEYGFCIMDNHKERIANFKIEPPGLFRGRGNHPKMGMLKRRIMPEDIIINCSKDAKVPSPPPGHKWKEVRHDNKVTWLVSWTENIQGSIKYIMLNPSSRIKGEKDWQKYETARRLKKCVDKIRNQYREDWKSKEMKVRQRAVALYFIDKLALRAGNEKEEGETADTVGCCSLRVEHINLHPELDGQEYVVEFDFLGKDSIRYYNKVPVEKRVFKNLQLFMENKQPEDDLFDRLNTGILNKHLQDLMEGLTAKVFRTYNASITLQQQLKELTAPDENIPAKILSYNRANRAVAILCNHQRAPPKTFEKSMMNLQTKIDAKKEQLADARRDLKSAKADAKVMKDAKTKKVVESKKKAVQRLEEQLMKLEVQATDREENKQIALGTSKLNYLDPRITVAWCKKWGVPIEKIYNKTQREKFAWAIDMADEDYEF

[4] = biological target: T2, DNA topoisomerase 2-alpha (Homo sapiens, UniProt P11388); test: Inhibition of human topoisomerase 2 alpha-mediated relaxation of supercoiled pBR322 DNA after 30 mins by agarose gel electrophoresis
T2 sequence (P11388 whole entry): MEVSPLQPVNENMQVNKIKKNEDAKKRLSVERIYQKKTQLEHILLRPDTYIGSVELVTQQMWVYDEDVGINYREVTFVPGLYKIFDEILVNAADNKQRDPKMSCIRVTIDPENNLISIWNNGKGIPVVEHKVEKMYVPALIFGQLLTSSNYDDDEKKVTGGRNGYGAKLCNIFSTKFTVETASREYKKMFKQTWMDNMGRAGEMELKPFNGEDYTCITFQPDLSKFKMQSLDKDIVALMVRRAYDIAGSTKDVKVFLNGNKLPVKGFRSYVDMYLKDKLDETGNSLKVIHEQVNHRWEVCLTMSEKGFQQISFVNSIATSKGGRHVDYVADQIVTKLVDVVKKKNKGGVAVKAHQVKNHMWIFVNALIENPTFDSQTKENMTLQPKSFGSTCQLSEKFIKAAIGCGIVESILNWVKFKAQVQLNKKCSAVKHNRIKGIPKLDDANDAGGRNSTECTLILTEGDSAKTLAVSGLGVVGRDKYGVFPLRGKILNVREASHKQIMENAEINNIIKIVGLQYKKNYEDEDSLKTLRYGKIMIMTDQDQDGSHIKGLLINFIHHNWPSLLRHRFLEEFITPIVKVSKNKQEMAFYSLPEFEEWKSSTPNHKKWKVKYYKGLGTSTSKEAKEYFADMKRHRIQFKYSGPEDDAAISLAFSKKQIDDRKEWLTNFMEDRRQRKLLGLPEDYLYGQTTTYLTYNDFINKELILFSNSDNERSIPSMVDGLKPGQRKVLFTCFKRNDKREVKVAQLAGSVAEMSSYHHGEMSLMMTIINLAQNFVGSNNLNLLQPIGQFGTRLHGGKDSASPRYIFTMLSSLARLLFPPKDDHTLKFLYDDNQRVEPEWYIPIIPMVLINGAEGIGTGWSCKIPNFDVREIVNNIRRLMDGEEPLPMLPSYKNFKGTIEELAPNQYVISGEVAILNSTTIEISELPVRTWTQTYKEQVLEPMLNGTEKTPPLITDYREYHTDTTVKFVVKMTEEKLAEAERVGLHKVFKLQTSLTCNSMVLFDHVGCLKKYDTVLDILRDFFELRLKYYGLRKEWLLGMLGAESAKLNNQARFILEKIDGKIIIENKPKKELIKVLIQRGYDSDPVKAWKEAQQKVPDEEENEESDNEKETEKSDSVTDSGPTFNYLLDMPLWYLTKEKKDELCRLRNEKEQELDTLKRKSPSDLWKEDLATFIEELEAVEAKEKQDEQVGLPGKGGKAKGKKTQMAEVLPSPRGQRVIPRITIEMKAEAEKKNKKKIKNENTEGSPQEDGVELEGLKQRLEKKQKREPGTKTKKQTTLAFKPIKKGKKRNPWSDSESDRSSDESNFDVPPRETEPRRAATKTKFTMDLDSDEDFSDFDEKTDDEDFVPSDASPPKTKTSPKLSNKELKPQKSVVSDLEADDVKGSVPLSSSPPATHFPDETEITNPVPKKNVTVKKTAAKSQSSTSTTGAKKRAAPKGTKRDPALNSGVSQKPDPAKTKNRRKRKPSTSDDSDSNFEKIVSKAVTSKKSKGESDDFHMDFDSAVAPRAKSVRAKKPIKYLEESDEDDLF
How it was run: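 Compound added at constant solvent volume. Started with 1 U human topo IIα, 30 min at 37 °C. Stopped with sarkosyl/bromophenol blue/glycerol buffer. Read on 1% agarose TAE gel, ethidium-stained, imaged under UV.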

[5] = biological target: T2, DNA topoisomerase 2-alpha; test: Ratio IC50 of etoposide to IC50 of compound for human topoisomerase 2 alpha
How it was run: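 Human topo IIα relaxation of 0.2 μg pBR322 in Tris pH 8.0 buffer with 5 mM ATP, using 1 U enzyme for 30 min at 37 °C, read on agarose gel.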

Ehrlich = test: Inhibition of DNA primase in mouse EAC cells assessed as incorporation of [3H]dATP to […] template at 100 uM after 1 hr by scintillation counting; format: cell-based
How it was run: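 DNA primase isolated from Ehrlich ascites carcinoma cells grown in culture.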

[6] = biological target: Telomerase reverse transcriptase (Homo sapiens) (UniProt O14746); test: Inhibition of telomerase in human K562 cells at 20 uM using telo TAGGG telomerase PCR ELISA; format: cell-based
Sequence of Telomerase reverse transcriptase (Homo sapiens) (O14746 whole entry): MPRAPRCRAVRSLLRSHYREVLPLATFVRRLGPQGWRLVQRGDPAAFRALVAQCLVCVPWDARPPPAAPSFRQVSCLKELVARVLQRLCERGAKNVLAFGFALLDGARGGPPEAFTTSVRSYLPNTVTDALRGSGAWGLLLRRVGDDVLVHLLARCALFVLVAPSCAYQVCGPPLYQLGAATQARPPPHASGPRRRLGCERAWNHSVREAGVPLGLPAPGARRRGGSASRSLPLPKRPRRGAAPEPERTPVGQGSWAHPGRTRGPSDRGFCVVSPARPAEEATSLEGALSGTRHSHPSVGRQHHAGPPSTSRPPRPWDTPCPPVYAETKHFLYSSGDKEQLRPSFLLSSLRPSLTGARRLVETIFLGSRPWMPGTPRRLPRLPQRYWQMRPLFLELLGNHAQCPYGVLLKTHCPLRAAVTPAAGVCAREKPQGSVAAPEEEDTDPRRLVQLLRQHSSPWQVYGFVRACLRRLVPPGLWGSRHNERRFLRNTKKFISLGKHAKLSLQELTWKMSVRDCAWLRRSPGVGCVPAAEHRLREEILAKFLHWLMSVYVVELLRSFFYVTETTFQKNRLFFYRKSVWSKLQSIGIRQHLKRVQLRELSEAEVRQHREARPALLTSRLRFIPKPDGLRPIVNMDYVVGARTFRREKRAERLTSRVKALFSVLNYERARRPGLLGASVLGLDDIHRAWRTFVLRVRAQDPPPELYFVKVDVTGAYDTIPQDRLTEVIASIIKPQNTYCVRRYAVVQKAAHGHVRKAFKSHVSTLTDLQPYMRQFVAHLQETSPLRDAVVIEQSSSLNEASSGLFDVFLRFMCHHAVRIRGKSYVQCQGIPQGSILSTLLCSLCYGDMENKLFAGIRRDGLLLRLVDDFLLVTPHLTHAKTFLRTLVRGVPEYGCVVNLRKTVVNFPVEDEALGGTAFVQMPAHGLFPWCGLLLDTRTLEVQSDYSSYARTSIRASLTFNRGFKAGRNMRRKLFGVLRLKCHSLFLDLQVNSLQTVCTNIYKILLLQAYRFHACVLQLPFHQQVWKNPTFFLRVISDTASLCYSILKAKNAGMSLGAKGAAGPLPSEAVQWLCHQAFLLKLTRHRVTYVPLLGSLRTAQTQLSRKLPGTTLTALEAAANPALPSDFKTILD
How it was run: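 TRAP-based kit with non-radioactive ELISA read-out, run on K562 human leukemia cells per the manufacturer's instructions.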

Q: What does the source list for `CC[C@@]1(O)C(=O)OCc2c1cc1n(c2=O)Cc2cc3cc(O)ccc3nc2-1` [HYDROXYCAMPTOTHECIN]?
A: IC50 [1]: 1.04 µM; IC50 [2]: 0.23 µM

Q: For `O=C1C=C2OCCc3cccc(c32)/C1=N/O`, which IC50 [1] is on record?
A: Its IC50 is 5.7 µM.

Q: And the IC50 [2]?
A: The IC50 was 42.8 µM.

Q: Which results are given for `CC1(O)COC2=C(Cl)C(=O)C(=O)c3cccc1c32` (stereo unspecified)?
A: IC50 [1]: 8.12 µM; IC50 [2]: 11.3 µM; inhibition [3]: Active

Q: For `CCCC1(O)COC2=C(Cl)C(=O)C(=O)c3cccc1c32` (stereo unspecified), which IC50 [1] is on record?
A: The IC50 was 3.59 µM.

Q: And the IC50 [2]?
A: Its IC50 is 7.93 µM.

Q: And the inhibition [3]?
A: Its inhibition is “Active”.

Q: What does the source list for `O=C1C(=O)c2cccc3c2C(=C1Cl)OC=C3c1ccc(F)cc1`?
A: IC50 [1]: 27.5 µM; IC50 [2]: 31.3 µM; inhibition [3]: Active

Q: For `c1ccc2nc3c(cc4c5c(cccc53)CCO4)nc2c1`, which IC50 [1] is on record?
A: The IC50 was over 50 µM.

Q: What about the IC50 [2] of the same compound?
A: The IC50 was over 50 µM.

Q: Which IC50 [1] does the source give for `O=C1C=C2OCC(O)(c3ccccc3)c3cccc(c32)C1=O` (stereo unspecified) here?
A: Its IC50 is 3.18 µM.

Q: And the IC50 [2]?
A: Its IC50 is 5.33 µM.

Q: What about the inhibition [3] of the same compound?
A: The inhibition was “Active”.

Q: Which IC50 [1] does the source give for `CC1=C(OCC(=O)c2ccc(C)c(C)c2)c2ccccc2C(=O)C1=O` here?
A: The IC50 was over 50 µM.

Q: And the IC50 [2]?
A: Its IC50 is over 50 µM.

Q: With `O=C1C(=O)c2cccc3c2C(=C1Cl)OCC3(O)Cc1ccccc1` (stereo unspecified) as the compound, how does the IC50 [1] read?
A: Its IC50 is 6.34 µM.

Q: And the IC50 [2]?
A: The IC50 was 2.75 µM.

Q: And the inhibition [3]?
A: The inhibition was “Active”.

Q: For `C=CCC1=COC2=C(Cl)C(=O)C(=O)c3cccc1c32`, which IC50 [1] is on record?
A: The IC50 was 5.2 µM.

Q: What about the IC50 [4] of the same compound?
A: Its IC50 is 1.54 µM.

Q: And the Ratio IC50 [5]?
A: The Ratio IC50 was 39.

Q: What about the IC50 [2] of the same compound?
A: Its IC50 is 3.77 µM.

Q: And the inhibition [3]?
A: The inhibition was “Active”.

Q: Which results are given for `CC1=C(OCC#N)c2ccccc2C(=O)C1=O`?
A: IC50 [1]: 39.5 µM; IC50 [2]: 39.2 µM

Q: What does the source list for `O=C1C=C2OC=C(Cc3ccccc3)c3cccc(c32)C1=O`?
A: IC50 [1]: 6.52 µM; IC50 [2]: 2.88 µM; inhibition [3]: Active

Q: For `O=C1C=C2OC=C(c3ccc(F)cc3)c3cccc(c32)C1=O`, which IC50 [1] is on record?
A: Its IC50 is 16 µM.

Q: What about the IC50 [2] of the same compound?
A: The IC50 was 3.21 µM.

Q: And the inhibition [3]?
A: The inhibition was “Active”.

Q: Which IC50 [1] does the source give for `O=C1C=C2OCC(O)(c3ccc(F)cc3)c3cccc(c32)C1=O` (stereo unspecified) here?
A: The IC50 was 9.76 µM.

Q: What about the IC50 [2] of the same compound?
A: The IC50 was 6.63 µM.

Q: And the inhibition [3]?
A: The inhibition was “Active”.

Q: For `c1cc2c3c(cc4nccnc4c3c1)OCC2`, which IC50 [1] is on record?
A: The IC50 was over 50 µM.

Q: What about the IC50 [2] of the same compound?
A: Its IC50 is over 50 µM.

Q: What does the source list for `O=C1C=C2OC=C(c3ccccc3)c3cccc(c32)C1=O`?
A: IC50 [1]: 9.19 µM; IC50 [2]: 3.68 µM; inhibition [3]: Active

Q: With `CC(=O)COC1=C(C)C(=O)C(=O)c2ccccc21` as the compound, how does the IC50 [1] read?
A: The IC50 was over 50 µM.

Q: What about the IC50 [2] of the same compound?
A: Its IC50 is over 50 µM.

Q: Which IC50 [1] does the source give for `CC1(O)COC2=CC(=O)C(=O)c3cccc1c32` (stereo unspecified) here?
A: The IC50 was 17.3 µM.

Q: And the IC50 [2]?
A: The IC50 was 19.2 µM.

Q: What does the source list for `O=C1C(=O)c2cccc3c2C(=C1Cl)OC=C3c1ccccc1`?
A: IC50 [1]: 33.3 µM; IC50 [2]: 40.2 µM; inhibition [3]: Active

Q: For `O=C1C(=O)c2cccc3c2C(=C1Cl)OCC3(O)c1ccccc1` (stereo unspecified), which IC50 [1] is on record?
A: Its IC50 is 2.87 µM.

Q: And the IC50 [2]?
A: The IC50 was 5.63 µM.

Q: And the inhibition [3]?
A: The inhibition was “Active”.

Q: What does the source list for `CC1COC2=CC(=O)C(=O)c3cccc1c32` (stereo unspecified)?
A: inhibition (Ehrlich): 29%; IC50 [1]: 2.05 µM; IC50 [4]: 1.88 µM; Ratio IC50 [5]: 32; inhibition [6]: 22%; IC50 [2]: 1.77 µM; inhibition [3]: inactive

Q: Which IC50 [1] does the source give for `O=C1C(=O)c2cccc3c2C(=C1Cl)OC=C3Cc1ccccc1` here?
A: Its IC50 is 21.5 µM.

Q: What about the IC50 [2] of the same compound?
A: The IC50 was 21.6 µM.

Q: What about the inhibition [3] of the same compound?
A: Its inhibition is “Active”.

Q: Which IC50 [1] does the source give for `c1ccc(-c2nc3cc4c5c(cccc5c3o2)CCO4)cc1` here?
A: Its IC50 is over 50 µM.

Q: What about the IC50 [2] of the same compound?
A: Its IC50 is over 50 µM.

Q: Which IC50 [1] does the source give for `C=CCC1(O)COC2=C(Cl)C(=O)C(=O)c3cccc1c32` (stereo unspecified) here?
A: Its IC50 is 3.54 µM.

Q: What about the IC50 [2] of the same compound?
A: Its IC50 is 5.33 µM.

Q: And the inhibition [3]?
A: The inhibition was “Active”.

Q: For `O=C1/C(=N\O)C=C2OCCc3cccc1c32`, which IC50 [1] is on record?
A: The IC50 was over 50 µM.

Q: What about the IC50 [2] of the same compound?
A: The IC50 was over 50 µM.

Q: With `CC1=C(OCC(=O)c2ccc(Cl)cc2)c2ccccc2C(=O)C1=O` as the compound, how does the IC50 [1] read?
A: Its IC50 is 30.4 µM.

Q: What about the IC50 [2] of the same compound?
A: The IC50 was over 50 µM.

Q: Which IC50 [1] does the source give for `O=C1C=C2OCCc3cccc(c32)C1=O` here?
A: Its IC50 is 4.83 µM.

Q: And the IC50 [2]?
A: The IC50 was 5.32 µM.

Q: What does the source list for `COc1ccc(C(=O)COC2=C(C)C(=O)C(=O)c3ccccc32)cc1`?
A: IC50 [1]: 30.4 µM; IC50 [2]: 44.3 µM

Q: Which IC50 [1] does the source give for `O=C1C=C2OCC(O)(Cc3ccccc3)c3cccc(c32)C1=O` (stereo unspecified) here?
A: The IC50 was 4.47 µM.

Q: What about the IC50 [4] of the same compound?
A: The IC50 was 4.88 µM.

Q: What about the Ratio IC50 [5] of the same compound?
A: The Ratio IC50 was 12.

Q: What about the IC50 [2] of the same compound?
A: The IC50 was 3.82 µM.

Q: And the inhibition [3]?
A: The inhibition was “Active”.

Q: Which IC50 [1] does the source give for `CC1(OC(=O)c2ccccc2)COC2=C(Cl)C(=O)C(=O)c3cccc1c32` (stereo unspecified) here?
A: Its IC50 is 8.05 µM.

Q: And the IC50 [2]?
A: The IC50 was 10.8 µM.

Q: And the inhibition [3]?
A: Its inhibition is “Active”.

Q: Which IC50 [1] does the source give for `CC1=COC2=C(C)C(=O)C(=O)c3c(C)ccc1c32` [MANSONONE F] here?
A: The IC50 was 27.3 µM.

Q: And the IC50 [2]?
A: Its IC50 is 15.5 µM.

Q: What about the inhibition [3] of the same compound?
A: The inhibition was “Active”.

Q: With `C=CCOC1=C(C)C(=O)C(=O)c2ccccc21` as the compound, how does the IC50 [1] read?
A: The IC50 was over 50 µM.

Q: And the IC50 [2]?
A: Its IC50 is over 50 µM.

Q: Which IC50 [1] does the source give for `CCCC1=COC2=C(Cl)C(=O)C(=O)c3cccc1c32` here?
A: The IC50 was 3.93 µM.

Q: And the IC50 [2]?
A: Its IC50 is 2.15 µM.

Q: And the inhibition [3]?
A: The inhibition was “Active”.

Q: Which results are given for `O=C1C(=O)c2cccc3c2C(=C1Cl)OCC3(O)c1ccc(F)cc1` (stereo unspecified)?
A: IC50 [1]: 13.5 µM; IC50 [2]: 9.74 µM; inhibition [3]: Active
